Assay outcomes: PubChem, several laboratories
The list is not random: actives were taken first. Their share in the collection is about 3.4%.
MEKK3 PB1 HTS: modulators (inhibitors or enhancers) of MEK5 binding to human MEKK3 PB1 domain | Q99759 | binding response (% of control), % at 10 µM | bead-based flow cytometry, Alexa488-MEK5 binding to MEKK3; actives lie on both sides; 0 = blocked by unlabeled MEK5, 100 = vehicle | 1.4% of 290,000 active;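 active = binding response more than 3 SD above or below the average of its plate-row segment, actives on both sides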;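 note: Alexa488 bead fluorescence after subtracting the streptavidin-only scavenger bead signal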
Target sequence (Q99759 whole entry, looked up, the tested form may be a part): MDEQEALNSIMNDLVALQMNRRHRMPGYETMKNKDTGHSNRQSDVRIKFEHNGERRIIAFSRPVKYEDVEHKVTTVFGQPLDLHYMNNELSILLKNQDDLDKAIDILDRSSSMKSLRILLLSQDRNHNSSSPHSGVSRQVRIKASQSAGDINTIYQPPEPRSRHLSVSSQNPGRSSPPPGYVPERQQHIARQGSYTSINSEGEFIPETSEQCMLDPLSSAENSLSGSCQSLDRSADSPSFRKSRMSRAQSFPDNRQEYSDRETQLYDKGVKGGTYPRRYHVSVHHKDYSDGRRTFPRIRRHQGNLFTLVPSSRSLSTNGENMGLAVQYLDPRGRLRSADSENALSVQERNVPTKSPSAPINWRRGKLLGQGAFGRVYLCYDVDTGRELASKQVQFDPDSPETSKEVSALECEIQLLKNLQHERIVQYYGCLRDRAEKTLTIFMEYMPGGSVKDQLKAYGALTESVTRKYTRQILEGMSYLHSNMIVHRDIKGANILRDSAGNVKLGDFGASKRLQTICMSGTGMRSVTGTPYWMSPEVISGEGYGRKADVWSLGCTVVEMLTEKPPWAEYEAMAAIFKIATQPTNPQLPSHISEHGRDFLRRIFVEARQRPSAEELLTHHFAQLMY
MEKK2 WT-MEK5: raises or lowers MEK5 binding to wildtype human MEKK2 PB1 domain; binding response (% of control), % at 10 µM; Q9Y2U5; 1.1% of 290,000 active; bead flow cytometry, Alexa488-MEK5 binding to MEKK2 WT; actives lie on both sides; in the data active = binding response below about 67% or above about 130%
IMP-1 inh: inhibitors of Pseudomonas aeruginosa IMP-1 metallo-beta-lactamase; purified IMP-1, nitrocefin hydrolysis, epi-absorbance fluorescence; inhibition, % at 5.6 µM; 0.45% of 290,000 active; AID 1556;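 active = inhibition above the mean plus 3 SD of all compounds in the same screening run, cut at about 4.5% in these data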;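 note: 0% = IMP-1 with DMSO and 100% = DMSO wells lacking enzyme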
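System: Purified recombinant IMP-1 metallo-beta-lactamase enzyme | Measured by: Fluorescence quenching readout, ex 480/em 530 nm | Replication: Singlicate | Incubation: 15 min preincubation plus 25 min reaction at 25 °C | Evaluation: Percent inhibition from optical density relative to buffer-blank wells | Benchmarks: DMSO with and without IMP-1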
MEKK2 mut-MEK5: signal of MEK5 binding to mutant human MEKK2 PB1 domain; bead flow cytometry, Alexa488-MEK5 binding to MEKK2 mutant; AID 1530; percent response, % at 10 µM; 0.35% of 290,000 active; in the data active = percent response above about 24%, passing the limit was not always enough
VIM-2 inhibitor: blocks Pseudomonas aeruginosa VIM-2 metallo-beta-lactamase. purified VIM-2, nitrocefin hydrolysis, epi-absorbance fluorescence. inhibition, % at 5.6 µM. 0.89% of 290,000 active. AID 1527;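 active = inhibition above the mean of all tested compounds plus 3 SD, cutoff set per screening run, cut at about 7.5% in these data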;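 note: red hydrolysis product quenches plate fluorescence so inhibitors raise well fluorescence; 0% = enzyme with DMSO and 100% = DMSO without enzyme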
* hit, by the source's call; x = no result shown; [ ] = remark or other dose.

SMILES	MEKK3 PB1 HTS	MEKK2 WT-MEK5	IMP-1 inh	MEKK2 mut-MEK5	VIM-2 inhibitor
COc1cc(/C=C/C(=O)Nc2ccc(N3CCCCC3)c(S(=O)(=O)Nc3ccccc3Cl)c2)cc(OC)c1OC	110	32*	0	26	-1
CCOC(=O)c1c(/N=C/c2cc([N+](=O)[O-])ccc2O)sc(C)c1C	92	91	2	-5	1
Cc1ccc(C(=O)N/C(=C\c2ccc(-c3ccc([N+](=O)[O-])cc3)o2)C(=O)NC2CCS(=O)(=O)C2)cc1 (stereo not drawn)	98	4.0*	-2	8	1
O=C(Nc1cccc(-c2ccc3nncn3n2)c1)C(F)(F)F	99	101	-4	7	8.0*
Cn1cc(CN2CCC(C(=O)Nc3cccc(-c4cccc(F)c4)c3)CC2)cn1	107	146*	1	21	-2
CCOc1cccc2sc(N(CCCN(C)C)C(=O)c3ccc(S(=O)(=O)N4CCCCCC4)cc3)nc12	103	149*	-4	23	-3
Cc1ccccc1N1CCN(C2CCCN(C(=O)c3cnsn3)C2)CC1 (stereo not drawn)	77*[inhibitor]	65*[inhibitor]	-3	-13	-1
COc1ccccc1-n1cc([C@@H]2C[C@H]3CN(c4ccccc4)C(=O)[C@]34CCCN24)cn1	104	71	-3	138*	-2
O=C1Nc2ccc(Br)cc2C12NNc1ccccc1O2 (stereo not drawn)	93	-4.0*	-3	-5	-2
CC(C)Oc1cccc(C(=O)Nc2ccc(N3CCN(C)CC3)cc2)c1	101	108	0	3	12*
NC(=O)c1oc2ccccc2c1NC(=O)CN1CCCCC1	106	111	0	9	-1
Cc1ccccc1NC(=O)NCCc1ccc(Cl)cc1	96	99	-2	-3	-2
O=C1c2ccccc2C(=O)N1CC(=O)N1c2ccccc2CCc2ccccc21	96	96	-4	0	-3
Cc1cc(C)c2c(c1)[C@@H]1C=CC[C@@H]1[C@H](c1ccc(S(=O)(=O)N3CCOCC3)cc1)N2	104	97	8.1*	2	-1
CCCc1cc(NCC2CCCO2)n2c(nc3ccccc32)c1C#N (stereo not drawn)	97	96	-1	-5	8.7*
COc1ccc(S(=O)(=O)NC(C)C(=O)NCc2ccco2)cc1OC (stereo not drawn)	103	105	-2	1	-4
CCOC(=O)CN1NC2(CCC(C(C)(C)C)CC2)NC1=S (stereo not drawn)	99	101	-3	-1	-3
CC(=O)N(C1=C(N2CCOCC2)C(=O)c2ccccc2C1=O)c1ccc(C(=O)O)cc1	99	-1.0*	-4	2	-3
O=C(Oc1ccccc1Cl)c1ccccc1P(=O)(O)O	108	108	-4	6	-1
Cn1c(=N)c(S(=O)(=O)c2ccccc2)cc2c(=O)n3ccccc3nc21	104	105	-1	4	2
CC12CCC(C[N+](C)(C)C1)C2(C)C (stereo not drawn)	111	33*	-2	91*	-3
CCCCN1C(=S)NC[C@@H]1Cc1cccc2ccccc12	95	100	x	1	x
CCn1c(N2CCN(Cc3ccc([N+](=O)[O-])cc3)CC2)nc2ccccc21	100	105	23*	4	-1
O=C(Nc1nnc(-c2ccccc2)s1)c1ccc(Cl)c(S(=O)(=O)N2CCOCC2)c1	101	99	-2	-2	-2
Cc1nn(C)cc1NC(=O)CC12CC3CC(CC(C3)C1)C2	141*	109	-4	4	-2
SMILES	MEKK3 PB1 HTS	MEKK2 WT-MEK5	IMP-1 inh	MEKK2 mut-MEK5	VIM-2 inhibitor
Cc1cnc(NC(=O)CSc2nnc(N)s2)s1	106	-8.0*	-2	4	-2
NC(=O)c1ccc(Cl)c2ccccc12	98	95	15*	11	-1
Cc1c(CC(=O)O)c(=O)oc2c(C)c(OCc3ccc(F)cc3Cl)ccc12	106	106	20*	5	-2
CC(=O)NNC(=O)c1sc(=S)n(C)c1C	95	-5.0*	-2	1	-2
Cc1cc(NC(=O)/C=C/c2ccccc2Cl)n(-c2nc3ccccc3[nH]2)n1	150*	117	-4	1	-6
CCc1cc2c(C)ccc(C)c2nc1SCC(=O)Nc1c[nH]c(=O)[nH]c1=O	97	93	-4	-3	0
O=[N+]([O-])c1cc(Br)c(O)c(/C=N/Nc2nnnn2-c2cccc3ccccc23)c1	106	107	4.8*	1	-3
COc1ccc(/C=C2\SC(=O)N=C2N)cc1OC	99	97	-3	-2	0
Cc1nc(-c2ccc([N+](=O)[O-])cc2)nc2[nH]ccc(=O)c12	103	103	0	1	9.7*
CC(CS(=O)(=O)c1ccc2c(c1)NC(=O)CS2)C(=O)NCc1ccccc1Cl (stereo not drawn)	91	93	9.2*	-7	-3
COC(=O)c1c(C(=O)OC)c2cc(C(=O)c3ccccc3)ccn2c1Cl	107	90	-6	8	7
COc1ccc(-c2n[nH]c(=S)n2-c2ccc(C)cc2)cc1OC	103	103	-2	4	2
CCOC(=O)C(OC(=O)c1sc(=S)n(C)c1C)C(C)=O (stereo not drawn)	101	107	2	10	9.2*
O=C(Nc1nc(=O)c2ccccc2s1)c1ccccc1	103	108	-2	4	11*
Cn1c(=O)c2nc(-c3ccccc3)oc2c2ccccc21	97	96	-3	-5	2
CC(=O)Nc1c(-c2ccc(Cl)cc2)c(=O)c2ccccc2n1C	99	101	-2	-2	-1
O=C(/C=C1\NC2(CCCC2)Cc2ccccc21)C(=O)N/N=C/c1ccccc1O	174*	102	-3	0	-4
CCOC(=O)c1sc2nc(CSc3ccccc3)nc(N3CCC(C(N)=O)CC3)c2c1C	105	95	-4	-5	-3
CC(Oc1ccc2c3c(c(=O)oc2c1)CCC3)C(=O)NCc1cccnc1 (stereo not drawn)	101	103	-2	0	9.6*
CCOC(=O)C1CCN(c2ccc(Cl)nn2)CC1	105	-3.0*	-3	4	-2
Clc1cccc(-c2ccnc3nc(-n4cccc4)nn23)c1	102	103	-2	4	-1
O=C(COc1ccc2c3c(c(=O)oc2c1)CCCC3)NCCN1CCOCC1	102	105	-2	6	12*
Cc1ccc(S(=O)(=O)NC(Cc2ccc(Cl)cc2)C(=O)O)cc1 (stereo not drawn)	104	109	-2	6	-2
Clc1ccc2c(N/N=C/c3cccnc3)ccnc2c1	109	106	1	0	11*
Oc1ccccc1-c1nc(NCc2ccco2)c2ccccc2n1	100	101	-4	-4	-2
COc1cccc(-c2cc(C(F)(F)F)nc(N3CCC(C)CC3)n2)c1	103	101	4.5*	1	-2
